# Measurements from ChEMBL document CHEMBL4354813, “Design, Synthesis, and Pharmacological Evaluation of Potent Positive Allosteric Modulators of the Glucagon-like Peptide-1 Receptor (GLP-1R)” (J Med Chem, 2020).
# Activity calls are given as the source filed them. The calls are words filed in the database; no cut-off is given here.
# Assays:
# [1] = target: T1, Glucagon-like peptide 1 receptor (Homo sapiens, UniProt P43220); assay: Positive allosteric modulator activity at human GLP-1R expressed in PSC-HEK293 cells assessed as potentiation of GLP1(9-36)NH2-induced cAMP accumulation by measuring shift in EC50 of endogenous GLP1(9-36)NH2 at 10 uM incubated for 30 mins by HTRF cAMP assay relative to control; format: functional, cell-based
# Outline: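 Thawed frozen PSC-HEK293 cells stably expressing human GLP-1R, 2000 cells/well in HBSS/20 mM HEPES/0.1% BSA with 2 mM IBMX. Shift format: GLP1(9-36)NH2 dose-response with compound fixed at 10 or 3 µM; 30 min room temperature; cAMP by HTRF (665/620 nm ratio) after 1 h with lysis reagents; 4-parameter logistic fit; EC50 shift factor derived.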
# [2] = target: T1, Glucagon-like peptide 1 receptor; assay: Positive allosteric modulator activity at human GLP-1R expressed in PSC-HEK293 cells assessed as potentiation of cAMP accumulation incubated for 30 mins by HTRF cAMP assay
# [3] = target: T1, Glucagon-like peptide 1 receptor; assay: Positive allosteric modulator activity at human GLP-1R expressed in PSC-HEK293 cells assessed as potentiation of GLP1(9-36)NH2-induced cAMP accumulation by measuring shift in EC50 of endogenous GLP1(9-36)NH2 at 3 uM incubated for 30 mins by HTRF cAMP assay relative to control; format: functional, cell-based
# Outline: (§1)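 Thaw-and-use PSC-HEK293 cells stably expressing human GLP-1R, 2000 cells/well in HBSS/20 mM HEPES/0.1% BSA with 2 mM IBMX. Enhancer format: compound dose-response plus fixed EC20 GLP1(9-36)NH2. Shift format: GLP1(9-36)NH2 dose-response plus 10 or 3 μM compound. 30 min at room temperature. HTRF cAMP read after 1 h lysis (665/620 nm). EC50 from a 4-parameter logistic fit.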
# [4] = target: T1, Glucagon-like peptide 1 receptor; assay: Positive allosteric modulator activity at human GLP-1R expressed in PSC-HEK293 cells assessed as potentiation of GLP-1(7-36)NH2-induced cAMP accumulation incubated for 30 mins by HTRF cAMP assay relative to control; format: functional, cell-based
# [5] = target: T2, Glucagon-like peptide 1 receptor (Mus musculus) (UniProt O35659); assay: Positive allosteric modulator activity at GLP-1R in mouse MIN6-c4 cells assessed as effect on glucose-mediated increase in intracellular Ca2+ level by FLIPR assay relative to control; format: functional, cell-based
# T2 sequence (whole entry): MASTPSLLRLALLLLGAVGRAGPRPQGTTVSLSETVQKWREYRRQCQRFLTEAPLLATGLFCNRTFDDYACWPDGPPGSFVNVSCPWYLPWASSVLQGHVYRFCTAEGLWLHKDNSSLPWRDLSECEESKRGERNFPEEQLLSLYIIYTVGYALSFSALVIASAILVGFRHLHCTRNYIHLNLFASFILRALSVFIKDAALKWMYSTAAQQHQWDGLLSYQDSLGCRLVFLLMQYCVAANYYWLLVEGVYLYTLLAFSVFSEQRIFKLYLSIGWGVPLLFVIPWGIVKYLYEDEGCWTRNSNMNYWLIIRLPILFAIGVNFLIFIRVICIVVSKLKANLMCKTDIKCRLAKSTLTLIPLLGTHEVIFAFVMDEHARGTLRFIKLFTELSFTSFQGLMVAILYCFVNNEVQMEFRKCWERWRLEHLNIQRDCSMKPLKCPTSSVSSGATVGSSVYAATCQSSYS
# [6] = target: T1, Glucagon-like peptide 1 receptor; assay: Positive allosteric modulator activity at human GLP-1R expressed in PSC-HEK293 cells assessed as potentiation of oxyntomodulin-induced cAMP accumulation incubated for 30 mins by HTRF cAMP assay relative to control; format: functional, cell-based
# Outline: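 Counterscreen in HEK293 cells with recombinant receptor, 2000 cells/well, 2 mM IBMX, 30 min at room temperature. Compound tested with 10 nM oxyntomodulin (GLP-1R cells) or with GLP-1(9-36)NH2 in glucagon-receptor-overexpressing cells. cAMP read by HTRF at 665/620 nm.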
# [7] = target: Glucagon receptor (Homo sapiens) (UniProt P47871); assay: Activity at human GCGR expressed in PSC-HEK293 cells incubated for 30 mins by HTRF cAMP assay; format: functional, cell-based
# [8] = target: T1, Glucagon-like peptide 1 receptor; assay: Positive allosteric modulator activity at GLP-1R in human 1.1B4 cells in presence of EC20 level of GLP1(9-36)NH2 incubated for 30 mins by HTRF cAMP assay; format: functional, cell-based; details: read-out: EC50
# Outline: (§2)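 Human pancreatic β-cell line 1.1B4, 20,000 cells/well cultured overnight, washed twice; compound concentration-response with fixed 10 nM GLP1(9-36)NH2, 30 min. cAMP by HTRF 665/620 ratio, normalised to buffer (1x HBSS, 0.1% BSA, 1 mM IBMX; 0%) and GLP-1(7-36)NH2 (100%); 4-parameter logistic fit.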
# [9] = target: T2, Glucagon-like peptide 1 receptor (Mus musculus); assay: Inhibition of 15 mM glucose-mediated increase in intracellular Ca2+ level in mouse MIN6-c4 cells at 0.12 to 30 uM by FLIPR assay relative to control; format: functional, cell-based
# [10] = target: T1, Glucagon-like peptide 1 receptor; assay: Positive allosteric modulator activity at human GLP-1R expressed in PSC-HEK293 cells in presence of EC20 level of GLP1(9-36)NH2 incubated for 30 mins by HTRF cAMP assay; format: functional, cell-based
# Outline: as §1, with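 “temperature.” for “temperature. HTRF cAMP read after 1 h lysis (665/620 nm).”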
# [11] = target: T1, Glucagon-like peptide 1 receptor; assay: Positive allosteric modulator activity at GLP-1R in human 1.1B4 cells in presence of EC20 level of GLP1(9-36)NH2 incubated for 30 mins by HTRF cAMP assay relative to control; format: functional, cell-based; outline: as §2
# [12] = target: Glucagon receptor (Homo sapiens) (UniProt P47871); assay: Positive allosteric modulator activity at human GCGR expressed in PSC-HEK293 cells assessed as potentiation of GLP-1(9-36)NH2-induced cAMP accumulation incubated for 30 mins by HTRF cAMP assay relative to control; format: functional, cell-based
# [13] = target: T1, Glucagon-like peptide 1 receptor; assay: Positive allosteric modulator activity at human GLP-1R expressed in PSC-HEK293 cells in presence of EC20 level of GLP1(9-36)NH2 incubated for 30 mins by HTRF cAMP assay relative to control; format: functional, cell-based; outline: as §1
# Sequence of Glucagon receptor (Homo sapiens) (P47871 whole entry): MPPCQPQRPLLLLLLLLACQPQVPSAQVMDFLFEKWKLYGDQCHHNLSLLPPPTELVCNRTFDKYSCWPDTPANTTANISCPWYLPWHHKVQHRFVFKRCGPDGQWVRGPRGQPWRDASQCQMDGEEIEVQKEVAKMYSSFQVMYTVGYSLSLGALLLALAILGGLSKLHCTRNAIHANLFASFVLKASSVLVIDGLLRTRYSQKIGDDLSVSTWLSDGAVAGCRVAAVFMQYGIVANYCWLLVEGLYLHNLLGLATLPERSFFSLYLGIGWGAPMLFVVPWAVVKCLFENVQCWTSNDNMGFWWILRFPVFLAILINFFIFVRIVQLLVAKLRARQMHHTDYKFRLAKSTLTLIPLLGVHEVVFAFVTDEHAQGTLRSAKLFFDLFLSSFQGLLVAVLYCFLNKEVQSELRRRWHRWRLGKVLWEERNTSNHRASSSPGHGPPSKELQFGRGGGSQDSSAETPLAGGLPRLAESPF
# T1 sequence (P43220 whole entry): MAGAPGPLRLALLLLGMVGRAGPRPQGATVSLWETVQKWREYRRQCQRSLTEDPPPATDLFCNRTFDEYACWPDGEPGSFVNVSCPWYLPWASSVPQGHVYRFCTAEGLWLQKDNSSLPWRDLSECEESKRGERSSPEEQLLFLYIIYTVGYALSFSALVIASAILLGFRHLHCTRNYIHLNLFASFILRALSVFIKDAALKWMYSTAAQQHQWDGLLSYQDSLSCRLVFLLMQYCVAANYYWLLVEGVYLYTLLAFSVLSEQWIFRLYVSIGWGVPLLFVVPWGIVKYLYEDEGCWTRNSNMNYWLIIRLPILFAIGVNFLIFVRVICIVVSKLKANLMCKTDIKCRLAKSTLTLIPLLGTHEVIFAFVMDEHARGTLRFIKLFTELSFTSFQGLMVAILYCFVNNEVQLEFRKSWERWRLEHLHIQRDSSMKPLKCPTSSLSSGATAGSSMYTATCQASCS
SMILES,Ratio EC50 [1],Activity [2],Ratio EC50 [3],Activity [4],fold change (FC) [5],Activity [6],Activity [7],EC50 [8],inhibition [9],EC50 [10],Emax [11],Activity [12],Emax [13]
CC(C)(C)OC(=O)n1c2c(c3ccccc31)C[C@H]1C(=O)N3C[C@@H](CC(=O)O)C[C@H]3[C@@H]2N1C(=O)CC1CCC(F)(F)CC1,8190,inactive,2220,inactive,1.2,inactive,inactive,130 nM,inactive,5 nM,102%,inactive,100%
CC(O)CCN1C[C@H]2c3c(c4ccccc4n3C(=O)OC(C)(C)C)C[C@@H](C1=O)N2C(=O)CC1CCC(F)(F)CC1 (stereo partly specified),3140,inactive,526,inactive,0.9,inactive,inactive,40 nM,Active,1.5 nM,100%,inactive,100%
